Assay results as given in ChEMBL document CHEMBL4004830 (J Med Chem, 2017).
Active and inactive are the calls of the source. No cut-off for these calls is given here.

Tests used:
[1] = molecular target: Cyclin-dependent kinase 1/cyclin B1 (Homo sapiens) (UniProt P06493+P14635); assay: (§1) Inhibition of CDK1/cyclin B (unknown origin) in presence of [gamma-33P]-ATP […]; assay type: protein-complex assay
[2] = molecular target: Cyclin-dependent kinase 7/ cyclin H (Homo sapiens) (UniProt P51946+P50613); assay: (§2) Inhibition of CDK7/cyclin H (unknown origin) in presence of [gamma-33P]-ATP […]; assay type: protein-complex assay
MV4-11 [3] = assay: Growth inhibition of human MV4-11 cells after 72 hrs by resazurin assay; assay type: functional; conditions: MV4-11, 72 h
Procedure, shortened: (§3)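 72 h antiproliferation assay, resazurin read-out for MV4-11 and MTT read-out for MDA-MB-453; values from at least two replicates.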

MDA-MB-453 = assay: Growth inhibition of human MDA-MB-453 cells after 72 hrs by MTT assay; assay type: functional; conditions: MDA-MB-453, 72 h; procedure, shortened: as §3
[4] = molecular target: Dual specificity tyrosine-phosphorylation-regulated kinase 1A (Rattus norvegicus) (UniProt Q63470); assay: Inhibition of recombinant rat N-terminal GST-tagged DYRK1A (1 to 499 amino acid residues) expressed in Escherichia coli assessed as residual activity at 10 uM
[5] = molecular target: Homeodomain-interacting protein kinase 2 (Homo sapiens) (UniProt Q9H2X6); assay: Inhibition of recombinant human N-terminal His6-tagged HIPK2 (165 to 564 amino acid residues) expressed in baculovirus infected Sf21 insect cells assessed as residual activity at 10 uM
[6] = molecular target: Dual specificity tyrosine-phosphorylation-regulated kinase 1B (Homo sapiens) (UniProt Q9Y463); assay: Inhibition of DYRK1B (unknown origin) assessed as residual activity at 10 uM
[7] = molecular target: Cyclin-dependent kinase 1/cyclin B1 (Homo sapiens, UniProt P06493); assay: as §1; assay type: protein-complex assay; conditions: read-out: Ki(app)
CDK2/Cyclin A2 = CDK2/Cyclin A2 (Homo sapiens, UniProt P24941); assay: Inhibition of CDK2/cyclin A (unknown origin) in presence of [gamma-33P]-ATP […]; assay type: protein-complex assay; conditions: read-out: Ki(app)
[8] = molecular target: Cyclin-dependent kinase 7/ cyclin H (Homo sapiens, UniProt P50613); assay: as §2; assay type: protein-complex assay; conditions: read-out: Ki(app)
MV4-11 [9] = assay: Cell cycle arrest in human MV4-11 cells assessed as accumulation at sub-G1 phase at 0.04 uM after 24 hrs by propidium iodide staining based flow cytometry (reference value: 1.99%); assay type: functional
MV4-11 [10] = assay: Cell cycle arrest in human MV4-11 cells assessed as accumulation at G1 phase at 0.04 uM after 24 hrs by propidium iodide staining based flow cytometry (reference value: 61.01%); assay type: functional
MV4-11 [11] = assay: Cell cycle arrest in human MV4-11 cells assessed as accumulation at S phase at 0.04 uM after 24 hrs by propidium iodide staining based flow cytometry (reference value: 19.07%); assay type: functional
MV4-11 [12] = assay: Cell cycle arrest in human MV4-11 cells assessed as accumulation at G2/M phase at 0.04 uM after 24 hrs by propidium iodide staining based flow cytometry (reference value: 17.94%); assay type: functional
MV4-11 [13] = assay: Cell cycle arrest in human MV4-11 cells assessed as accumulation at sub-G1 phase at 0.20 uM after 24 hrs by propidium iodide staining based flow cytometry (reference value: 1.99%); assay type: functional
MV4-11 [14] = assay: Cell cycle arrest in human MV4-11 cells assessed as accumulation at G1 phase at 0.20 uM after 24 hrs by propidium iodide staining based flow cytometry (reference value: 61.01%); assay type: functional
MV4-11 [15] = assay: Cell cycle arrest in human MV4-11 cells assessed as accumulation at S phase at 0.20 uM after 24 hrs by propidium iodide staining based flow cytometry (reference value: 19.07%); assay type: functional
MV4-11 [16] = assay: Cell cycle arrest in human MV4-11 cells assessed as accumulation at G2/M phase at 0.20 uM after 24 hrs by propidium iodide staining based flow cytometry (reference value: 17.94%); assay type: functional
MV4-11 [17] = assay: Cell cycle arrest in human MV4-11 cells assessed as accumulation at sub-G1 phase at 0.40 uM after 24 hrs by propidium iodide staining based flow cytometry (reference value: 1.99%); assay type: functional
MV4-11 [18] = assay: Cell cycle arrest in human MV4-11 cells assessed as accumulation at G1 phase at 0.40 uM after 24 hrs by propidium iodide staining based flow cytometry (reference value: 61.01%); assay type: functional
MV4-11 [19] = assay: Cell cycle arrest in human MV4-11 cells assessed as accumulation at S phase at 0.40 uM after 24 hrs by propidium iodide staining based flow cytometry (reference value: 19.07%); assay type: functional
MV4-11 [20] = assay: Cell cycle arrest in human MV4-11 cells assessed as accumulation at G2/M phase at 0.40 uM after 24 hrs by propidium iodide staining based flow cytometry (reference value: 17.94%); assay type: functional
MV4-11 [21] = assay: Cell cycle arrest in human MV4-11 cells assessed as accumulation at G1 phase after 24 hrs by propidium iodide staining based flow cytometry; assay type: functional
Homo sapiens = species: Homo sapiens; assay: Inhibition of SGK (unknown origin) assessed as residual activity at 10 uM; values are per cent of control
[22] = molecular target: Dual specificity tyrosine-phosphorylation-regulated kinase 1B (Homo sapiens) (UniProt Q9Y463); assay: Inhibition of DYRK1B (unknown origin) assessed as residual activity at 10 uM; values are per cent of control
[23] = molecular target: Serine/threonine-protein kinase pim-1 (Homo sapiens) (UniProt P11309); assay: Inhibition of recombinant full-length human N-terminal GST-tagged Pim-1 expressed in Escherichia coli assessed as residual activity at 10 uM; values are per cent of control
[24] = molecular target: Dual specificity tyrosine-phosphorylation-regulated kinase 1A (Rattus norvegicus) (UniProt Q63470); assay: Inhibition of recombinant rat N-terminal GST-tagged DYRK1A (1 to 499 amino acid residues) expressed in Escherichia coli assessed as residual activity at 10 uM; values are per cent of control
[25] = molecular target: MAP kinase-interacting serine/threonine-protein kinase 2 (Homo sapiens) (UniProt Q9HBH9); assay: Inhibition of recombinant full-length human N-terminal His6-tagged Mnk2 expressed in baculovirus infected Sf21 insect cells assessed as residual activity at 10 uM; values are per cent of control
[26] = molecular target: Death-associated protein kinase 1 (Homo sapiens) (UniProt P53355); assay: Inhibition of recombinant human N-terminal GST-tagged DAPK1 (1 to 296 amino acid residues) expressed in baculovirus infected Sf21 cells assessed as residual activity at 10 uM; values are per cent of control
[27] = molecular target: Receptor-type tyrosine-protein kinase FLT3 (Homo sapiens) (UniProt P36888); assay: Inhibition of recombinant human N-terminal GST-tagged Flt3 (564 to end amino acid residues) expressed in baculovirus infected Sf21 insect cells assessed as residual activity at 10 uM; values are per cent of control
[28] = molecular target: Vascular endothelial growth factor receptor 3 (Homo sapiens) (UniProt P35916); assay: Inhibition of recombinant human N-terminal GST-tagged Flt4 (800 to end amino acid residues) expressed in baculovirus infected Sf21 insect cells assessed as residual activity at 10 uM; values are per cent of control
[29] = molecular target: Fibroblast growth factor receptor 1 (Homo sapiens) (UniProt P11362); assay: Inhibition of recombinant human N-terminal GST-tagged FGFR1 (456 to 765 amino acid residues) expressed in baculovirus infected Sf21 insect cells assessed as residual activity at 10 uM; values are per cent of control
[30] = molecular target: Homeodomain-interacting protein kinase 2 (Homo sapiens) (UniProt Q9H2X6); assay: Inhibition of recombinant human N-terminal His6-tagged HIPK2 (165 to 564 amino acid residues) expressed in baculovirus infected Sf21 insect cells assessed as residual activity at 10 uM; values are per cent of control

Sequence of Dual specificity tyrosine-phosphorylation-regulated kinase 1B (Homo sapiens) (Q9Y463 whole entry, looked up): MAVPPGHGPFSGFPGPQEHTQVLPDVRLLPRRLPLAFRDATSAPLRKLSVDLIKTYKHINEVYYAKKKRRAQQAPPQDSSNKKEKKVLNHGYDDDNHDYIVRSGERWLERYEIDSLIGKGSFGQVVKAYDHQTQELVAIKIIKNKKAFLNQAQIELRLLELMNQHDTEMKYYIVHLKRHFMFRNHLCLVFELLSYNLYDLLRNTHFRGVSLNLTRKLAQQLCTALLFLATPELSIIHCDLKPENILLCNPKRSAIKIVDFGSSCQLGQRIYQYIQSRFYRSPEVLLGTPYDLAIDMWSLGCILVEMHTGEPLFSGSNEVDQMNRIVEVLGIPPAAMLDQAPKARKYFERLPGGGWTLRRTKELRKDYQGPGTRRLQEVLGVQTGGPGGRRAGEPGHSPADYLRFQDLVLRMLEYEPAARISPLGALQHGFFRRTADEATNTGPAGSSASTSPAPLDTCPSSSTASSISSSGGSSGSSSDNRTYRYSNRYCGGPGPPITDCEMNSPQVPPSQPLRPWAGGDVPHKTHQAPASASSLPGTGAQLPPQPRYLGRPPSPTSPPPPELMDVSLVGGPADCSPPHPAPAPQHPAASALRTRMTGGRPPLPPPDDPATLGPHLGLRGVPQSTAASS
Sequence of Homeodomain-interacting protein kinase 2 (Homo sapiens) (Q9H2X6 whole entry, looked up, the tested form may be a part): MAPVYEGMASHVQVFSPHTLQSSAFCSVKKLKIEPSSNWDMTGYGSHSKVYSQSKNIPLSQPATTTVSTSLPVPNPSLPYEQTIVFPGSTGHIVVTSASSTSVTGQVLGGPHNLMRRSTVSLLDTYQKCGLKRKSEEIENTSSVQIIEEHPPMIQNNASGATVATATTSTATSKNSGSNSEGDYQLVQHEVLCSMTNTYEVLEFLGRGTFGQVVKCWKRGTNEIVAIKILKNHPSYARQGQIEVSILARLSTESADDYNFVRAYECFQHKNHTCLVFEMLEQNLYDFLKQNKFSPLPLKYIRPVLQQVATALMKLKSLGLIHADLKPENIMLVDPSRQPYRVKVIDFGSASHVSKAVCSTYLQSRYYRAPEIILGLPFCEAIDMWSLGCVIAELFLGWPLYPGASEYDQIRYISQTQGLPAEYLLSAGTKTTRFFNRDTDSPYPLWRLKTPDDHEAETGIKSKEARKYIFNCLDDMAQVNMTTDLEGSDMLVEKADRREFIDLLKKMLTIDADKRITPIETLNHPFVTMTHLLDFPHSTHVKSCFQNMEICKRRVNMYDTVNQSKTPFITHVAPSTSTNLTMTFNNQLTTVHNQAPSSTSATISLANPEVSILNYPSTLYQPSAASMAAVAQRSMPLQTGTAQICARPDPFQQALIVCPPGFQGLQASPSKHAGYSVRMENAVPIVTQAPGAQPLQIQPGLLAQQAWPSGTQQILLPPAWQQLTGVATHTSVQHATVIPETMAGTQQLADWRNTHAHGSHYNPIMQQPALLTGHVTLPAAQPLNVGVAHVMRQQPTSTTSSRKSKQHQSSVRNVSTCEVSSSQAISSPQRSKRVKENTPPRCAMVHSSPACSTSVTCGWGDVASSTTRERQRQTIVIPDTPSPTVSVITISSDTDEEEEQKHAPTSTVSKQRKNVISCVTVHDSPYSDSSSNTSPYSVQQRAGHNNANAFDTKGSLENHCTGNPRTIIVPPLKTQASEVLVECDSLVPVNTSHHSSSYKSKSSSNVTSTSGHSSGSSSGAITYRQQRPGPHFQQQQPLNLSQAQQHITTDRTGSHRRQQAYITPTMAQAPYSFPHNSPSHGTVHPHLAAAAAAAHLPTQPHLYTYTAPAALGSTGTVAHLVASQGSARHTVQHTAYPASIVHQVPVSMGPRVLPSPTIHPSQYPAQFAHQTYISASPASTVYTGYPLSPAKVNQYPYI
Sequence of Fibroblast growth factor receptor 1 (Homo sapiens) (P11362 22-822 limits assumed): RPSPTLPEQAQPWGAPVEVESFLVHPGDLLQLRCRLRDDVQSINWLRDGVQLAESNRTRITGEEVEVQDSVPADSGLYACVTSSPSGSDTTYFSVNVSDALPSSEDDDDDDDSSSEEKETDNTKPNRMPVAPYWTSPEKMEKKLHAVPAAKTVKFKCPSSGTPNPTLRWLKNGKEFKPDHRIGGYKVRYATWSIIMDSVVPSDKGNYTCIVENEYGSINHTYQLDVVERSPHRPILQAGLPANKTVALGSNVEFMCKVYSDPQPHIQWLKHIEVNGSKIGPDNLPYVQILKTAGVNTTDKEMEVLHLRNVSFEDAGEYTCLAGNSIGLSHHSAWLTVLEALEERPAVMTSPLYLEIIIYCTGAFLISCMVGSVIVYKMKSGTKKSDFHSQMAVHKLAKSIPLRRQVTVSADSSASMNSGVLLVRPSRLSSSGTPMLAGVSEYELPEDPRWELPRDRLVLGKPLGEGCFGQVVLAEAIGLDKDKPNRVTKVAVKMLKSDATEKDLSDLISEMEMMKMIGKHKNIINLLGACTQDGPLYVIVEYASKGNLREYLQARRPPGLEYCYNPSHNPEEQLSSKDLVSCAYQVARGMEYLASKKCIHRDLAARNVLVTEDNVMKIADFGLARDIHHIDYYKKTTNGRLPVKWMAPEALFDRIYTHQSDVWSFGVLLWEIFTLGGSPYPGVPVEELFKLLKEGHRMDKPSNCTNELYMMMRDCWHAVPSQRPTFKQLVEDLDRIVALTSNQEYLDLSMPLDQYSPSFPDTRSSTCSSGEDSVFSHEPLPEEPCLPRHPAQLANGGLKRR
Sequence of Vascular endothelial growth factor receptor 3 (Homo sapiens) (P35916 whole entry, the tested form may be a part): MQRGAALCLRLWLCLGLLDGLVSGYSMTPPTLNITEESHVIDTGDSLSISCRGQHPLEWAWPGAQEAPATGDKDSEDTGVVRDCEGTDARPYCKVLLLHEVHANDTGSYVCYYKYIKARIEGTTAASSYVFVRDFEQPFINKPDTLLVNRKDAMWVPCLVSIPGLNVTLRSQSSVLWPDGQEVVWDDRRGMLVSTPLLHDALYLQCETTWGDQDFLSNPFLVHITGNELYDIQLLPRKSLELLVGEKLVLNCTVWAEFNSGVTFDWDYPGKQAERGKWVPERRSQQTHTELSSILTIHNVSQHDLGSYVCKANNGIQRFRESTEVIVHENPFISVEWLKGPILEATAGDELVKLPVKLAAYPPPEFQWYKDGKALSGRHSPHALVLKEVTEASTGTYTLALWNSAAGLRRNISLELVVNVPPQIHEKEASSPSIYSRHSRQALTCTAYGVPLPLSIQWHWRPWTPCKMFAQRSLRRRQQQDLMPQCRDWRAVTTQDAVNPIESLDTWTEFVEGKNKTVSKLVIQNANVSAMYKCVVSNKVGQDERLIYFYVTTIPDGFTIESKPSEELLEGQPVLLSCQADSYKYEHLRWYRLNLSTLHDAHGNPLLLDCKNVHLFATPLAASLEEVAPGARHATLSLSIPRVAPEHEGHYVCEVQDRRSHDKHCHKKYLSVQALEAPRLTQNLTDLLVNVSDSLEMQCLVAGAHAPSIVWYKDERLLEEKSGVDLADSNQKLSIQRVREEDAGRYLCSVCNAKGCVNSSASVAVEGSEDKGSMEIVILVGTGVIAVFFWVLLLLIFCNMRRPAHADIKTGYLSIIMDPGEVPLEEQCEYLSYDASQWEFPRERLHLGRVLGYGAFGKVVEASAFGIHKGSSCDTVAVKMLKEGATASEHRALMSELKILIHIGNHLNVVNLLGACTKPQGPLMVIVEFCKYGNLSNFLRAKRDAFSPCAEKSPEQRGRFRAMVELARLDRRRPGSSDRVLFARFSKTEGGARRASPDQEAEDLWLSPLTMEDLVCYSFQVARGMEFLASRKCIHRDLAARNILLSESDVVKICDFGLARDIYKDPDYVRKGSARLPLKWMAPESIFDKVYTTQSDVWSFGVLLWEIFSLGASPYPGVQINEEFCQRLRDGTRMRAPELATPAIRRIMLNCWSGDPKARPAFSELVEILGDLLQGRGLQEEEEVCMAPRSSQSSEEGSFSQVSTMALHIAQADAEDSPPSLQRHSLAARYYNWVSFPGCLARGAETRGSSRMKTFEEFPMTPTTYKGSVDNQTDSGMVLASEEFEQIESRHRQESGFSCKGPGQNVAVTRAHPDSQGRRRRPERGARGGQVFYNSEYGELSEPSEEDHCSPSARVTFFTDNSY
Sequence of MAP kinase-interacting serine/threonine-protein kinase 2 (Homo sapiens) (Q9HBH9 whole entry, looked up, the tested form may be a part): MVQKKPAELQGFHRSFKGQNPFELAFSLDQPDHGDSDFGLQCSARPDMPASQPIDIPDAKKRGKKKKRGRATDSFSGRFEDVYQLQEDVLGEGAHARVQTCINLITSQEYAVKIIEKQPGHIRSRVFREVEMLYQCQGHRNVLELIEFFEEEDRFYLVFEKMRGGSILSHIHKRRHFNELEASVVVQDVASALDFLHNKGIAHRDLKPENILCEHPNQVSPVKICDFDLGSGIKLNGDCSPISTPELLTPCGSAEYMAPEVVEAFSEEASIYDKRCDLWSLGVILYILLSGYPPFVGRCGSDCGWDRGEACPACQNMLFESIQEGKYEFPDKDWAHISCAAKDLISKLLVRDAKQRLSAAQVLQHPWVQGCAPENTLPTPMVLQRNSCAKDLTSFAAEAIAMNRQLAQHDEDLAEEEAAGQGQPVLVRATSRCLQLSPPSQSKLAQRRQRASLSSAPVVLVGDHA
Sequence of Serine/threonine-protein kinase pim-1 (Homo sapiens) (P11309 whole entry, looked up, the tested form may be a part): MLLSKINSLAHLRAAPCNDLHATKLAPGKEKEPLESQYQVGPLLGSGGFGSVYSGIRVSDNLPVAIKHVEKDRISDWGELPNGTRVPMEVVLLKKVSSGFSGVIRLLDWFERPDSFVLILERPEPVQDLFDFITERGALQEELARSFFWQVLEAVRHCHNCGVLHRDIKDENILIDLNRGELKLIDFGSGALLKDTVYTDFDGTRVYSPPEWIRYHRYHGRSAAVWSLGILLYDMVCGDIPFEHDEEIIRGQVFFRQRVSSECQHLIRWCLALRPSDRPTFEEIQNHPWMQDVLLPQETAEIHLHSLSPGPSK

For `Cc1nc(NC2CCCC2)sc1-c1nc(Nc2ccc(N3CCC(N(C)C)CC3)cn2)ncc1F`, the “Ki(app)” value [1] was “inactive”, the “Ki(app)” value [2] was “inactive” and the GI50 (MV4-11 [3]) was 454 nM. For the same compound, the GI50 (MDA-MB-453) was 356 nM, the inhibition [4] was “Active” and the inhibition [5] was “Active”. The inhibition [6] was “Active”.

In the case of `Cc1nc(NC2CCCC2)sc1-c1ccnc(Nc2ccc(N3CCNCC3)cn2)n1`, the Ki [7] is reported as > 5000 nM, the Ki (CDK2/Cyclin A2) is reported as > 5000 nM and the Ki [8] is reported as 1110 nM. For the same compound, the GI50 (MV4-11 [3]) was 23 nM, the GI50 (MDA-MB-453) was 70 nM and the Activity (MV4-11 [9]) was 6.3%. The Activity (MV4-11 [10]) was 64.05%, the Activity (MV4-11 [11]) was 17.01% and the Activity (MV4-11 [12]) was 12.73%. It also gave an Activity (MV4-11 [13]) of 4.23%, an Activity (MV4-11 [14]) of 72.09% and an Activity (MV4-11 [15]) of 13.52%. For the same compound, the Activity (MV4-11 [16]) was 9.96%, the Activity (MV4-11 [17]) was 4.01% and the Activity (MV4-11 [18]) was 85 - 85.24%. For the same compound, the Activity (MV4-11 [19]) was 5.9%, the Activity (MV4-11 [20]) was 4.7% and the Activity (MV4-11 [21]) was “Dose-dependent effect”. The residual activity (Homo sapiens) was < 10%, the residual activity [22] was < 10% and the residual activity [23] was < 10%. The residual activity [24] was < 10%, the residual activity [25] was < 10% and the residual activity [26] was < 10%. For the same compound, the residual activity [27] was < 10%, the residual activity [28] was < 10% and the residual activity [29] was < 10%. The residual activity [30] was < 10%.
